Measured values reported in PMC11897355 (Nature Communications, 2025).
Changes are numbered by the printed parent chain. “Also recorded” adds a separate entry of the source. Each block holds one compound with its values, some of them ahead of it.

How the values were obtained:
WT GlyT1 [1] = molecular target: T1, WT GlyT1 (Homo sapiens, UniProt P48067); assay: [3H]glycine kinetic uptake assay, WT GlyT1; format: cell-based
T1 sequence (P48067 1-652 isoform P48067-3): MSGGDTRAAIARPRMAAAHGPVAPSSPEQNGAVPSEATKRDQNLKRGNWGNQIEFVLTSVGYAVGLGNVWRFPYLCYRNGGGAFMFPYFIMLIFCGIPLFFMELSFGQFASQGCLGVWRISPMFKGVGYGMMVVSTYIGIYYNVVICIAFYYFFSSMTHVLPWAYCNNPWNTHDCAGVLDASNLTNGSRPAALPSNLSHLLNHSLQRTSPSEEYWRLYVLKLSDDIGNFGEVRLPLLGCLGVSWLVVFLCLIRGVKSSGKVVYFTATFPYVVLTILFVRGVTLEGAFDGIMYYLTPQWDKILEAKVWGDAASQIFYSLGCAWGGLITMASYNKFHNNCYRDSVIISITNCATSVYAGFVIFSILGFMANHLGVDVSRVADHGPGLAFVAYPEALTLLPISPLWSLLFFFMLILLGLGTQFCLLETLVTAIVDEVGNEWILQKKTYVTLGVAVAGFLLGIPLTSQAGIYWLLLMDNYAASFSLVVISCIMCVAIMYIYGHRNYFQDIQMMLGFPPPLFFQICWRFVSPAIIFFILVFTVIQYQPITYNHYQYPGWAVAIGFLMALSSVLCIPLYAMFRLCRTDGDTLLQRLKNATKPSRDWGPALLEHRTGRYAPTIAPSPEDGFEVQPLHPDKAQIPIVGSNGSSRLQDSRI

HEK-293F cells = assay: Cholesterol quantification after MβCD or wsCHOL treatment; format: cell-based, human
WT GlyT1 [2] = assay: Cell surface biotinylation and immunoblot; format: cell-based, human; conditions: 2.5 mg/mL and 3.5 mg/mL MβCD
wild-type GlyT1 = molecular target: T2, wild-type GlyT1 (Homo sapiens, UniProt P48067); assay: [3H]glycine uptake inhibition assay, wild-type GlyT1 in HEK-293F cells; format: cell-based; conditions: IC50, [3H]glycine uptake
T2 sequence (P48067 1-652 isoform P48067-3): T1 sequence (P48067 1-652 isoform P48067-3)
Summary of the method: (§1)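 HEK-293F cells (2.5 × 10^6/mL) infected with baculovirus carrying wild-type or sequence-verified mutant human GlyT1. Cells collected after 15 h and washed in HEPES-Tris pH 7.4 uptake buffer, then preincubated 10 min with graded inhibitor. Uptake ran 1 min at 25 °C with 25 μM [3H]glycine/unlabeled glycine (1:2500). Two cold washes, lysis in 1% Triton X-100, scintillation counting. Uptake normalized to untreated cells. Three independent experiments in triplicate; IC50 fitted to mean data.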

G319S GlyT1 mutant = molecular target: T3, G319S GlyT1 mutant (Homo sapiens, UniProt P48067, G373S); assay: [3H]glycine uptake inhibition assay, GlyT1 G319S mutant; format: cell-based
T3 sequence (P48067 1-652 isoform P48067-3 G319S): T1 sequence (P48067 1-652 isoform P48067-3) with G319S
Summary of the method: as §1

L422T GlyT1 mutant = molecular target: T4, L422T GlyT1 mutant (Homo sapiens, UniProt P48067, L476T); assay: [3H]glycine uptake inhibition assay, GlyT1 L422T mutant; format: cell-based
T4 sequence (P48067 1-652 isoform P48067-3 L422T): T1 sequence (P48067 1-652 isoform P48067-3) with L422T
Summary of the method: as §1

GlyT1 = conditions: rat primary neurons; cited from earlier work
wild-type GlyT2 [3] = molecular target: T5, wild-type GlyT2 (Homo sapiens, UniProt Q9Y345); assay: [3H]glycine uptake inhibition assay, wild-type GlyT2; format: cell-based
T5 sequence (Q9Y345 1-797): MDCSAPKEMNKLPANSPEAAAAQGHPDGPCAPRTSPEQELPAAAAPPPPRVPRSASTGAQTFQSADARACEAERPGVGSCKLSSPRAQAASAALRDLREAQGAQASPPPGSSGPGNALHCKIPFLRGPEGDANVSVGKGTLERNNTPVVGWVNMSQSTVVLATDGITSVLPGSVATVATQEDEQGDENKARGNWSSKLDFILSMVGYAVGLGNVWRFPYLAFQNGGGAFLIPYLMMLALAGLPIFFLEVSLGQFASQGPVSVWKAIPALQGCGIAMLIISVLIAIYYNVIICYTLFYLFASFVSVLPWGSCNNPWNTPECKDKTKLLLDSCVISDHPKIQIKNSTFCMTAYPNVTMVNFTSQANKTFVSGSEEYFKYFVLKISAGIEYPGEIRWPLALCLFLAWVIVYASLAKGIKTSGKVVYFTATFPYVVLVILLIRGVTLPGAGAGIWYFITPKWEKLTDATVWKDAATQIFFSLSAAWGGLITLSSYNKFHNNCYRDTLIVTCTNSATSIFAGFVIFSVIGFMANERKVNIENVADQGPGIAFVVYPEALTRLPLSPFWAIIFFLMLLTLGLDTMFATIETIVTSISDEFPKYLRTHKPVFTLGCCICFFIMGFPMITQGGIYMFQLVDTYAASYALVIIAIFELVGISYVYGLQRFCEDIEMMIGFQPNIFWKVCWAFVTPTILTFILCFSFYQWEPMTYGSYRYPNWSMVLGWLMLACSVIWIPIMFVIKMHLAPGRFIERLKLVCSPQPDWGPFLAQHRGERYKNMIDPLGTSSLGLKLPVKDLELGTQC

S479G GlyT2 mutant = molecular target: T6, S479G GlyT2 mutant (Homo sapiens, UniProt Q9Y345, S479G); assay: [3H]glycine uptake inhibition assay, GlyT2 S479G mutant; format: cell-based
T6 sequence (Q9Y345 1-797 S479G): T5 sequence (Q9Y345 1-797) with S479G

wild-type GlyT2 [4] = molecular target: T5, wild-type GlyT2; conditions: cited from earlier work

- Km (WT GlyT1 [1]; WT GlyT1, untreated cells): 126 µM
Compound: NCC(=O)O [glycine]

- reduction of Vmax compared to WT GlyT1 (WT GlyT1 [1]; 2.5 mg/mL MβCD): about 19.6%
- reduction of Vmax compared to WT GlyT1 (WT GlyT1 [1]; 3.5 mg/mL MβCD): ~26.7%
- effect on Km values (WT GlyT1 [1]; 2.5 and 3.5 mg/mL MβCD): remained relatively unaffected
Compound: Methyl-β-cyclodextrin [MβCD]
- decrease of cholesterol content on the membrane (HEK-293F cells; 2.5 mg/mL MβCD): 10%
- decrease of cholesterol content on the membrane (HEK-293F cells; 3.5 mg/mL MβCD): 20%
- effect on surface expression of GlyT1 (WT GlyT1 [2]): without altering the surface expression

- IC50 (wild-type GlyT1; wild-type GlyT1): 0.162 ± 0.0196 µM
- IC50 (L422T GlyT1 mutant): 5.25 ± 0.33 µM
Compound: C[C@@H](Oc1ccc(S(C)(=O)=O)cc1C(=O)N1C[C@@H]2C[C@]2(c2cc(C(F)(F)F)on2)C1)C(F)(F)F [iclepertin]
- inhibition of G319S mutant (G319S GlyT1 mutant): not inhibited; also recorded: no visible inhibition effect
- IC50 (GlyT1): 0.0052 ± 0.0012 µM

- IC50 (wild-type GlyT1; wild-type GlyT1, mean ± S.E.M.): 96.8 ± 13.7 µM
- IC50 (G319S GlyT1 mutant): 18600 ± 1550 µM
- reduction of inhibitory potency on G319S compared to WT GlyT1 (G319S GlyT1 mutant): ~ 200 fold
- sensitivity of WT GlyT2 to inhibition (wild-type GlyT2 [3]): not sensitive
Compound: CNCC(=O)O [sarcosine, N-methyl glycine]
- susceptibility of S479G GlyT2 to inhibition (S479G GlyT2 mutant): susceptibility similar to that of WT GlyT1
- inhibition of GlyT1 versus GlyT2 (wild-type GlyT2 [4]): can inhibit GlyT1 but not GlyT2
